Measured values taken from ChEMBL document CHEMBL1131460, “2-substituted (2SR)-2-amino-2-((1SR,2SR)-2-carboxycycloprop-1-yl)glycines as potent and selective antagonists of group II metabotropic glutamate receptors. 2. Effects of aromatic substitution, pharmacological characterization, and bioavailability” (J Med Chem, 1998).

Legend:
[1] = Maximum concentration achieved in rat brain when administered intravenously at a dose of 10 mg/kg; type: ADME, organism-based; set-up: dose 10 mg/kg, route intravenous; settings: iv
Method in brief: (§1)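 Male Fischer 344 rats dosed iv or ip at 10 mg/kg, or orally at 10 or 100 mg/kg; five rats per route and dose. Blood and brain taken from one rat per time point (0.25, 0.5, 1, 2, 4 h after iv/ip; 0.5, 1, 2, 4, 6 h after po). Plasma and brain homogenates derivatized, extracted, assayed by negative-ion chemical ionization GCMS (LOQ 100 pg/mL plasma, 1 ng/g brain).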

[2] = Brain concentration after 1 hr at a dose of 100 mg/kg when administered perorally; settings: po
Rattus norvegicus [3] = test: Area under curve was evaluated in rat brain when administered intravenously at a dose of 10 mg/kg for infinite hours; type: ADME, organism-based; set-up: time infinity, dose 10 mg/kg, route intravenous; settings: in vivo, iv
[4] = Half-life in rat brain when administered intravenously at a dose of 10 mg/kg; type: ADME, organism-based; set-up: dose 10 mg/kg, route intravenous; settings: iv
[5] = Time of maximum concentration achieved in rat brain when administered intraperitoneally at a dose of 10 mg/kg; type: ADME, organism-based; set-up: dose 10 mg/kg, route intraperitoneal; settings: ip; method in brief: as §1
[6] = Plasma concentration after 1 hr at a dose of 100 mg/kg when administered perorally; settings: po
in vivo [7] = settings: brain, iv, 10 mg/kg
[8] = Maximum concentration achieved in rat plasma when administered intraperitoneally at a dose of 10 mg/kg; type: ADME, organism-based; set-up: dose 10 mg/kg, route intraperitoneal; settings: ip; method in brief: as §1
[9] = Half-life in rat plasma when administered intravenously at a dose of 10 mg/kg; type: ADME, organism-based; set-up: dose 10 mg/kg, route intravenous; settings: iv
Method in brief: (§2)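 Male Fischer 344 rats were dosed at 10 mg/kg iv, 10 mg/kg ip, or 10 or 100 mg/kg po, with five rats per route and dose. One rat was sampled for blood and brain at each time: 0.25, 0.5, 1, 2 and 4 h after iv/ip, and 0.5, 1, 2, 4 and 6 h after po. Plasma and brain homogenates were derivatized, extracted and quantified by negative-ion chemical ionization GCMS (LOQ 100 pg/mL plasma, 1 ng/g brain).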

[10] = Time of maximum concentration achieved in rat brain when administered perorally at a dose of 10 mg/kg; type: ADME, organism-based; set-up: dose 10 mg/kg, route oral; settings: po; method in brief: as §1
[11] = Bioavailability in rat (dose 10 mg/kg p.o.); type: ADME, organism-based; settings: in vivo, po
[12] = Plasma concentration after 0.5 hr at a dose of 10 mg/kg when administered intravenously; settings: iv
[13] = Maximum concentration achieved in rat brain when administered perorally at a dose of 10 mg/kg; type: ADME, organism-based; set-up: dose 10 mg/kg, route oral; settings: po; method in brief: as §1
Rattus norvegicus [14] = test: Area under curve was evaluated in rat plasma when administered perorally at a dose of 10 mg/kg for infinite hours; type: ADME, organism-based; set-up: time infinity, dose 10 mg/kg, route oral; settings: in vivo, po; method in brief: as §2
[15] = Plasma concentration after 6 hr at a dose of 100 mg/kg when administered perorally; settings: po
[16] = Plasma concentration after 1 hr at a dose of 10 mg/kg when administered intraperitoneally; settings: ip
[17] = Half-life in rat plasma when administered perorally at a dose of 100 mg/kg; type: ADME, organism-based; set-up: dose 100 mg/kg, route oral; settings: po; method in brief: as §1
[18] = Brain concentration after 1 hr at a dose of 10 mg/kg when administered perorally; settings: po
[19] = Half-life in rat brain when administered intraperitoneally at a dose of 10 mg/kg; type: ADME, organism-based; set-up: dose 10 mg/kg, route intraperitoneal; settings: ip
[20] = Plasma concentration after 4 hr at a dose of 10 mg/kg when administered intravenously; settings: iv
[21] = Maximum concentration achieved in rat brain when administered perorally at a dose of 100 mg/kg; type: ADME, organism-based; set-up: dose 100 mg/kg, route oral; settings: po; method in brief: as §1
[22] = Plasma concentration after 4 hr at a dose of 10 mg/kg when administered perorally; settings: po
[23] = Brain concentration after 6 hr at a dose of 10 mg/kg when administered perorally; settings: po
Rattus norvegicus [24] = test: Area under curve was evaluated in rat plasma when administered perorally at a dose of 100 mg/kg for 4 or 6 hours; type: ADME, organism-based; set-up: dose 100 mg/kg, route oral; settings: in vivo, po; method in brief: as §2
[25] = Maximum concentration achieved in rat plasma when administered intravenously at a dose of 10 mg/kg; type: ADME, organism-based; set-up: dose 10 mg/kg, route intravenous; settings: iv; method in brief: as §1
Rattus norvegicus [26] = test: Bioavailability was evaluated in rat plasma when administered intraperitoneally at a dose of 10 mg/kg; type: ADME, organism-based; settings: in vivo, ip
in vivo [27] = settings: brain, iv, 10 mg/kg; remark: listed apart in the source
[28] = Brain concentration after 0.5 hr at a dose of 10 mg/kg when administered perorally; settings: po
[29] = Plasma concentration after 2 hr at a dose of 10 mg/kg when administered intraperitoneally; settings: ip
[30] = Binding affinity for Group II Metabotropic glutamate receptor was measured using [3H]glutamate in rat forebrain membranes; type: cell membranes, Membrane
Method in brief: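 ACPD-sensitive [³H]glutamate binding to group II mGluRs in rat forebrain membranes, reported as IC50. Most values are single-point determinations; others are averages of two or three determinations. Values in parentheses are percent radioligand displacement at 1 μM.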

[31] = Plasma concentration after 4 hr at a dose of 10 mg/kg when administered intraperitoneally; settings: ip
[32] = Brain concentration after 4 hr at a dose of 10 mg/kg when administered intraperitoneally; settings: ip
[33] = Plasma concentration after 2 hr at a dose of 10 mg/kg when administered perorally; settings: po
[34] = Maximum concentration achieved in rat brain when administered intraperitoneally at a dose of 10 mg/kg; type: ADME, organism-based; set-up: dose 10 mg/kg, route intraperitoneal; settings: ip; method in brief: as §1
[35] = Plasma concentration after 6 hr at a dose of 10 mg/kg when administered perorally; settings: po

N[C@](CC1c2ccccc2Oc2ccccc21)(C(=O)O)[C@H]1C[C@@H]1C(=O)O
Cmax [1]: 243 ng/g
concentration at 1 h [2]: 16.4 ng/g
AUC (Rattus norvegicus [3]): 1840 ng·h/mL
half-life [4]: 5.43 h
Tmax [5]: 0.5 h
concentration at 1 h [6]: 475 ng/mL
concentration at 0.25 h (in vivo [7]): 234 ng/g
Cmax [8]: 14300 ng/mL
half-life [9]: 0.48 h
Tmax [10]: 4 h
F [11]: 2%
bioavailability [11]: 3.4%
concentration at 0.5 h [12]: 5970 ng/mL
Cmax [13]: 7.4 ng/g
AUC (Rattus norvegicus [14]): 284 ng·h/mL
concentration at 6 h [15]: 102 ng/mL
concentration at 1 h [16]: 4570 ng/mL
half-life [17]: 1.94 h
concentration at 1 h [18]: 2.1 ng/g
half-life [19]: 4.75 h
concentration at 4 h [20]: 35.9 ng/mL
Cmax [21]: 30 ng/g
concentration at 4 h [22]: 28.3 ng/mL
concentration at 6 h [23]: 4.8 ng/g
AUC (Rattus norvegicus [24]): 1380 ng·h/mL
Cmax [25]: 12000 ng/mL
Bioavailabiility (Rattus norvegicus [26]): 152%
concentration at 1 h (in vivo [27]): 188 ng/g
concentration at 0.5 h [28]: 1.7 ng/g
concentration at 2 h [29]: 1120 ng/mL
IC50 [30]: 2.9 nM
concentration at 4 h [31]: 39.9 ng/mL
concentration at 4 h [32]: 149 ng/g
concentration at 2 h [33]: 50 ng/mL
Cmax [34]: 246 ng/g
concentration at 6 h [35]: 17.5 ng/mL
